From ChEMBL document CHEMBL4699666, “Cyclic Peptidyl Inhibitors against CAL/CFTR Interaction for Treatment of Cystic Fibrosis” (J Med Chem, 2020)
Non-standard residues stand in square brackets, D forms with d. Residues, ends and D or L forms follow the SMILES beside them. 1Nal = N[C@@H](Cc1cccc2ccccc12)C(=O)O; 2Nal = N[C@@H](Cc1ccc2ccccc2c1)C(=O)O; Bta = N[C@@H](Cc1csc2ccccc12)C(=O)O; Pen = CC(C)(S)[C@H](N)C(=O)O; Tle = CC(C)(C)[C@H](N)C(=O)O

molecular target: Golgi-associated PDZ and coiled-coil motif-containing protein (Homo sapiens, UniProt Q9HD26); assay: Binding affinity to C-terminal His6 tagged CAL PDZ domain (unknown origin) expressed in Escherichia coli BL21 incubated for 1 hr using FAM-22 probe by fluorescence polarization based competition assay

| IC50 [nM] | SMILES |
| --- | --- |
| 1800 | CC(=O)N[C@@H](CS)C(=O)N[C@@H](CCCNC(=N)N)C(=O)N[C@@H](CCCNC(=N)N)C(=O)N[C@@H](CCCNC(=N)N)C(=O)N[C@@H](Cc1ccccc1)C(=O)N[C@@H](Cc1cccc2ccccc12)C(=O)N[C@@H](CCC(N)=O)C(=O)N[C@@H](CS)C(=O)N[C@H](C(=O)N[C@@H](CCCNC(=N)N)C(=O)N[C@H](C(=O)O)C(C)(C)C)[C@@H](C)O (Ac-CRRRF[1Nal]QCTR[Tle]-OH) |
| 150 | CC(=O)N[C@@H](CS)C(=O)N[C@@H](CCCNC(=N)N)C(=O)N[C@@H](CCCNC(=N)N)C(=O)N[C@@H](CCCNC(=N)N)C(=O)N[C@@H](Cc1cccc2ccccc12)C(=O)N[C@@H](Cc1c[nH]c2ccccc12)C(=O)N[C@@H](CCC(N)=O)C(=O)N[C@H](C(=O)N[C@H](C(=O)N[C@@H](CCCNC(=N)N)C(=O)N[C@H](C(=O)O)C(C)(C)C)[C@@H](C)O)C(C)(C)S (Ac-CRRR[1Nal]WQ[Pen]TR[Tle]-OH) |
| 150 | CC(=O)N[C@@H](CS)C(=O)N[C@@H](CCCNC(=N)N)C(=O)N[C@@H](CCCNC(=N)N)C(=O)N[C@@H](CCCNC(=N)N)C(=O)N[C@@H](Cc1ccc2ccccc2c1)C(=O)N[C@@H](Cc1c[nH]c2ccccc12)C(=O)N[C@@H](CCC(N)=O)C(=O)N[C@H](C(=O)N[C@H](C(=O)N[C@@H](CCCNC(=N)N)C(=O)N[C@H](C(=O)O)C(C)(C)C)[C@@H](C)O)C(C)(C)S (Ac-CRRR[2Nal]WQ[Pen]TR[Tle]-OH) |
| 170 | CC(=O)N[C@@H](CS)C(=O)N[C@H](CCCNC(=N)N)C(=O)N[C@@H](CCCNC(=N)N)C(=O)N[C@@H](CCCNC(=N)N)C(=O)N[C@@H](Cc1ccc2ccccc2c1)C(=O)N[C@@H](Cc1c[nH]c2ccccc12)C(=O)N[C@@H](CCC(N)=O)C(=O)N[C@H](C(=O)N[C@H](C(=O)N[C@@H](CCCNC(=N)N)C(=O)N[C@H](C(=O)O)C(C)(C)C)[C@@H](C)O)C(C)(C)S (Ac-C[dR]RR[2Nal]WQ[Pen]TR[Tle]-OH) |

system: not listed separately; assay: Drug uptake in human HeLa cells at 5 uM incubated for 2 hrs by flow cytometry relative to CPP9; type: ADME, cell-based
How it was run: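 Naphthofluorescein-labelled cyclic peptides (5 μM final, 0.5% DMSO, in DMEM with 10% FBS) were applied to HeLa cells, seeded the day before at 15 × 10^4 per well, for 2 h at 37 °C. Cells were washed with cold DPBS, trypsinized and analysed by flow cytometry. Mean fluorescence was expressed as % of CPP9; n = 3.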

| SMILES | Drug uptake [%] |
| --- | --- |
| CC(=O)N[C@@H](CS)C(=O)N[C@@H](CCCNC(=N)N)C(=O)N[C@H](CCCNC(=N)N)C(=O)N[C@@H](CCCNC(=N)N)C(=O)N[C@@H](Cc1ccc2ccccc2c1)C(=O)N[C@@H](Cc1c[nH]c2ccccc12)C(=O)N[C@@H](CCC(N)=O)C(=O)N[C@H](C(=O)N[C@H](C(=O)N[C@@H](CCCNC(=N)N)C(=O)N[C@H](C(=O)O)C(C)(C)C)[C@@H](C)O)C(C)(C)S (Ac-CR[dR]R[2Nal]WQ[Pen]TR[Tle]-OH) | 17 |
| CC(=O)N[C@@H](CS)C(=O)N[C@H](CCCNC(=N)N)C(=O)N[C@@H](CCCNC(=N)N)C(=O)N[C@@H](CCCNC(=N)N)C(=O)N[C@@H](Cc1ccc2ccccc2c1)C(=O)N[C@@H](Cc1c[nH]c2ccccc12)C(=O)N[C@@H](CCC(N)=O)C(=O)N[C@H](C(=O)N[C@H](C(=O)N[C@@H](CCCNC(=N)N)C(=O)N[C@H](C(=O)O)C(C)(C)C)[C@@H](C)O)C(C)(C)S (Ac-C[dR]RR[2Nal]WQ[Pen]TR[Tle]-OH) | 28 |

Second part, the compound after the results:

| Drug uptake [%] | SMILES |
| --- | --- |
| 92 | CC(=O)N[C@@H](CS)C(=O)N[C@H](CCCNC(=N)N)C(=O)N[C@@H](CCCNC(=N)N)C(=O)N[C@@H](CCCNC(=N)N)C(=O)N[C@@H](Cc1ccc2ccccc2c1)C(=O)N[C@@H](Cc1c[nH]c2ccccc12)C(=O)N[C@H](C(=O)N[C@H](C(=O)N[C@H](C(=O)N[C@@H](CCCNC(=N)N)C(=O)N[C@H](C(=O)O)C(C)(C)C)[C@@H](C)O)C(C)(C)C)C(C)(C)S (Ac-C[dR]RR[2Nal]W[Pen][Tle]TR[Tle]-OH) |
| 36 | CC(=O)N[C@@H](CS)C(=O)N[C@H](CCCNC(=N)N)C(=O)N[C@@H](CCCNC(=N)N)C(=O)N[C@@H](CCCNC(=N)N)C(=O)N[C@@H](Cc1ccc2ccccc2c1)C(=O)N[C@@H](Cc1csc2ccccc12)C(=O)N1CCC[C@H]1C(=O)N[C@H](C(=O)N[C@H](C(=O)N[C@@H](CCCNC(=N)N)C(=O)N[C@H](C(=O)O)C(C)(C)C)[C@@H](C)O)C(C)(C)S (Ac-C[dR]RR[2Nal][Bta]P[Pen]TR[Tle]-OH) |
| 23 | CC(=O)N[C@@H](CS)C(=O)N[C@H](CCCNC(=N)N)C(=O)N[C@H](CCCNC(=N)N)C(=O)N[C@@H](CCCNC(=N)N)C(=O)N[C@@H](Cc1ccc2ccccc2c1)C(=O)N[C@@H](Cc1c[nH]c2ccccc12)C(=O)N[C@@H](CCC(N)=O)C(=O)N[C@H](C(=O)N[C@H](C(=O)N[C@@H](CCCNC(=N)N)C(=O)N[C@H](C(=O)O)C(C)(C)C)[C@@H](C)O)C(C)(C)S (Ac-C[dR][dR]R[2Nal]WQ[Pen]TR[Tle]-OH) |
